According to ChEMBL document CHEMBL1141573, “Quinolone 3-carboxylic acid pharmacophore: design of second generation HIV-1 integrase inhibitors” (J Med Chem, 2008):
Each block holds one compound with its values, some of them ahead of it. Activity calls are given as the source filed them. No cut-off for these calls is given here.

What was measured:
[1] = target: T1, Human immunodeficiency virus type 1 integrase (Human immunodeficiency virus 1, UniProt Q7ZJM1); assay: Inhibition of HIV1 integrase 3'-end processing activity
Outline: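 Wild-type recombinant IN, 200 nM final, preincubated with inhibitor at 30 °C for 30 min in buffer with 7.5 mM MnCl2, 10% DMSO, 25 mM MOPS pH 7.2. Then 20 nM 5′-32P-labeled 21-mer U5 LTR duplex substrate added, incubated a further 1 h. 21-mer to 19-mer conversion gives % inhibition versus DNA-alone and no-drug controls. IC50 from log concentration versus % inhibition.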

[2] = target: T1, Human immunodeficiency virus type 1 integrase; assay: Inhibition of HIV1 integrase strand transfer activity
[3] = target: Human immunodeficiency virus type 1 integrase (Human immunodeficiency virus 1) (UniProt Q7ZJM1); assay: Inhibition of HIV1 integrase at 100 uM
Outline: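 Wild-type recombinant IN (200 nM final) preincubated with compound 30 min at 30 °C in buffer with 7.5 mM MnCl2, 10% DMSO, MOPS pH 7.2. Then 20 nM 5′-32P-labeled 21-mer U5 LTR duplex added for 1 h. Reactions quenched with formamide loading dye. Conversion to 19-mer (3′-processing) and strand transfer products gives % inhibition versus DNA alone and DNA plus IN.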

[4] = system: Human immunodeficiency virus 1; assay: Antiviral activity against HIV1 in MT4 cells assessed as inhibition of viral-induced cytopathic effect by MTT method; format: functional, organism-based; settings: Human immunodeficiency virus 1, MT4
Outline: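 MT-4 cells (RPMI 1640 with 10% heat-inactivated FCS, 2 mM L-glutamine, 37 °C, 5% CO2) infected with 100–300 CCID50 of HIV-1(IIIB) in presence of 5-fold serial compound dilutions. Viral CPE read by MTT reduction to formazan measured spectrophotometrically. IC50 = concentration giving 50% protection against CPE.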

[5] = Cytotoxicity against human MT4 cells; format: cell-based
Outline: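 Viability of mock-infected MT-4 cells after 5 days of incubation, measured by MTT reduction to formazan read spectrophotometrically; CC50 derived.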

T1 sequence (Q7ZJM1 whole entry): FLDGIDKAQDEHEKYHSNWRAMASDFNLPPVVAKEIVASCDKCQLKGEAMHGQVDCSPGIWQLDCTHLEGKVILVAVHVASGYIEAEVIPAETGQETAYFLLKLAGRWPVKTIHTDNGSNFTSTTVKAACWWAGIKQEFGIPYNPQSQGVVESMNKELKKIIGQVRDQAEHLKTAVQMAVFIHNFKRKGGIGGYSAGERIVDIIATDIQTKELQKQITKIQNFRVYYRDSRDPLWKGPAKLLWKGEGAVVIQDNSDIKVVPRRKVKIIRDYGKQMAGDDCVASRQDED
Chain of Human immunodeficiency virus type 1 integrase (Human immunodeficiency virus 1) (Q7ZJM1 as listed by the source): as the sequence (Q7ZJM1 whole entry) above

IC50 [1]: > 100 µM
IC50 [2]: > 100 µM
SMILES: O=C(O)CSc1nc(-c2ccccc2)cc(C(F)(F)F)n1

Activity [3]: inactive
SMILES: O=C(O)CCCC(=O)Nc1nc(-c2cccc3ccccc23)cs1

Activity [3]: inactive
SMILES: COc1ccc(-c2nnc(SCC(=O)N/N=C/c3ccccc3C(=O)O)n2-c2ccccc2)cc1OC

IC50 [1]: 92 µM
IC50 [2]: 66 µM
SMILES: O=C(O)CN1C(=O)/C(=C2\SC(=S)N(C(Cc3ccccc3)C(=O)O)C2=O)c2ccccc21 (stereo unspecified)

Activity [3]: inactive
SMILES: O=C(Nc1ccccc1C(=O)O)c1ccc(CN2CCc3ccccc3C2)cc1

Activity [3]: inactive
SMILES: COc1ccc2[nH]c(SCC(=O)Nc3cc(C(=O)O)ccc3C)nc2c1

Activity [3]: inactive
SMILES: CCOc1cc(CNc2nn[nH]n2)ccc1OCc1ccccc1

IC50 [1]: 42 µM
IC50 [2]: 18 µM
SMILES: O=C(O)c1ccccc1NC(=O)c1ccccc1S(=O)(=O)Nc1ccc(Oc2ccccc2)cc1

Activity [3]: inactive
SMILES: O=C(O)c1ccccc1SCCSc1ccccc1C(=O)O

Activity [3]: inactive
SMILES: O=C(CSc1nnc(-c2ccc(Cl)cc2)n1-c1ccccc1)N/N=C/c1ccccc1C(=O)O

IC50 [1]: 82 µM
IC50 [2]: 43 µM
SMILES: COc1cccc(NC(=O)c2sc3[nH]c(=O)c(C(=O)O)cc3c2N)c1

Activity [3]: inactive
SMILES: O=C(O)COc1ccc2c(-c3ccccc3)cc(=O)oc2c1

Activity [3]: inactive
SMILES: Cc1nn(-c2ccccc2)c2sc(-c3nnc(SCC(=O)O)o3)cc12

Activity [3]: inactive
SMILES: Cc1nc2ccccc2n1CC(O)COc1cccc(C(=O)O)c1 (stereo unspecified)

Activity [3]: inactive
SMILES: COc1ccc(-c2ccc(-c3nnn(C(C)C(=O)O)n3)cc2)cc1 (stereo unspecified)

Activity [3]: inactive
SMILES: O=C(O)CSc1ccc(-c2nc3ccccc3[nH]2)cn1

Activity [3]: inactive
SMILES: O=C(O)C1CC=CCC1C(=O)Nc1ccc(Cc2ccncc2)cc1 (stereo unspecified)

Activity [3]: inactive
SMILES: O=C(O)CSc1nnc(COc2cccc3ccccc23)o1

IC50 [1]: 48 µM
IC50 [2]: 23 µM
SMILES: Cc1ccc2nc(-c3ccc(NC(=O)/C=C/C(=O)O)cc3)sc2c1

IC50 [1]: 14 µM
IC50 [2]: 5 µM
SMILES: Nc1c(C(=O)Nc2ccc(Cl)c(Cl)c2)sc2[nH]c(=O)c(C(=O)O)cc12

IC50 [1]: 63 µM
IC50 [2]: 17 µM
SMILES: Cc1ccc(C(=O)O)cc1NC(=O)CSc1nc2ccccc2s1

Activity [3]: inactive
SMILES: O=C(O)C1CC(=O)N(c2ccc(OCc3ccccc3Cl)cc2)C1 (stereo unspecified)

IC50 [1]: 98 µM
IC50 [2]: 60 µM
SMILES: N#Cc1c(-c2ccc(Cl)cc2)cc(-c2ccccc2)nc1SCC(=O)O

IC50 [1]: > 100 µM
IC50 [2]: > 100 µM
SMILES: O=C(O)CSc1nc(Nc2ccccc2)nc(N2CCOCC2)n1

Activity [3]: inactive
SMILES: O=C(O)c1cccc(OCC(O)Cn2cnc3ccccc32)c1 (stereo unspecified)

Activity [3]: inactive
SMILES: Cc1ccc(C)c(NC(=O)CSc2ncccc2C(=O)O)c1

Activity [3]: inactive
SMILES: COc1ccc(/C=N/Nc2nc(C(=O)O)cs2)cc1

IC50 [1]: > 100 µM
IC50 [2]: 34 µM
SMILES: O=C(O)C1CCCCC1C(=O)Nc1ccc(Oc2cccc3ccccc23)cc1 (stereo unspecified)
CC50 [5]: 3.5 µM

Activity [3]: inactive
SMILES: COc1cc(NC(=O)c2ccc3c(c2)C(=O)N(c2ccccc2OC)C3=O)c(C(=O)O)cc1OC

Activity [3]: inactive
SMILES: O=C(O)C1CC(=O)N(c2ccc(OCc3c(F)cccc3Cl)cc2)C1 (stereo unspecified)

Activity [3]: inactive
SMILES: O=C(O)CSCC(=O)Nc1nc(-c2ccccc2)cs1

Activity [3]: inactive
SMILES: CCN(C(=O)CCC(=O)O)c1nc(CC(=O)Nc2ccc(Cl)cc2)cs1

Activity [3]: inactive
SMILES: O=C(O)CSc1nnc2n(Cc3ccc(F)cc3)c3ccccc3n12

Activity [3]: inactive
SMILES: Cc1ccc(OCc2nnc(SC(C)C(=O)O)n2-c2ccccc2)cc1 (stereo unspecified)

Activity [3]: inactive
SMILES: O=C(CSc1ncccc1C(=O)O)Nc1cccc2ccccc12

Activity [3]: inactive
SMILES: O=C(Nc1ccccn1)c1ccc(NC(=O)C2CC=CCC2C(=O)O)cc1 (stereo unspecified)

IC50 [1]: > 100 µM
IC50 [2]: 46 µM
SMILES: O=C(O)C(O)C(O)c1nc2cc3ccccc3cc2[nH]1 (stereo unspecified)

Second part, the compound before the results:

SMILES: O=C(O)CSc1nnc(-c2ccco2)c(-c2ccco2)n1
IC50 [1]: 18 µM
IC50 [2]: 5 µM

SMILES: CCOc1cc(N(CC)CC)ccc1/C=C1\C(=O)N(c2nnn[nH]2)N=C1C
IC50 [1]: 61 µM
IC50 [2]: 65 µM

SMILES: CCCn1nc(NC(=O)CCC(=O)O)c2cc3cc(C)ccc3nc21
Activity [3]: inactive

SMILES: CCOc1cc(CNc2nn[nH]n2)cc(Cl)c1OCc1ccc(Cl)cc1
IC50 [1]: > 100 µM
IC50 [2]: 52 µM

SMILES: Cc1ccc2[nH]c(CNC(=O)CCC(=O)O)cc2c1
Activity [3]: inactive

SMILES: Cc1ccc2nc(NC(=O)CCC(=O)O)sc2c1
Activity [3]: inactive

SMILES: CCn1c(CNC(=O)CCC(=O)O)cc2ccccc21
Activity [3]: inactive

SMILES: CCOc1cc(/C=C2\C(=O)N(c3nnn[nH]3)N=C2C)cc(Cl)c1OCC
IC50 [1]: 7 µM
IC50 [2]: 4 µM

SMILES: COc1cc2c(cc1Cc1cccc(Cl)c1F)c(=O)c(C(=O)O)cn2[C@@H](CO)C(C)C
EC50 [4]: 0.9 nM

SMILES: CCOc1cc(C2NC(C(=O)O)CS2)ccc1OCc1cccc(C)c1 (stereo unspecified)
Activity [3]: inactive

SMILES: Cc1ccc2nc(NC(=O)CSCC(=O)O)sc2c1
Activity [3]: inactive

SMILES: COc1cc(CNc2nn[nH]n2)ccc1OCc1ccc(C)cc1
Activity [3]: inactive

SMILES: O=C(O)c1c[nH]c2ccc(Cc3cccc(Cl)c3F)cc2c1=O
EC50 [4]: 805 nM

SMILES: Cc1cc(-c2cccnc2)c(C#N)c(SCC(=O)O)n1
Activity [3]: inactive

SMILES: COc1cc(/C=C2\C(=O)N(c3nnn[nH]3)N=C2C)cc(Cl)c1OC
IC50 [1]: 5 µM
IC50 [2]: 4 µM

SMILES: CCn1nc(NC(=O)CCC(=O)O)c2cc3cc(C)ccc3nc21
Activity [3]: inactive

SMILES: COc1cc2c(cc1Cc1cccc(Cl)c1F)c(=O)c(C(=O)O)cn2CCO
EC50 [4]: 17 nM

SMILES: CCOc1cc(/C=C2\C(=O)N(c3nnn[nH]3)N=C2C)ccc1OC
IC50 [1]: 75 µM
IC50 [2]: 59 µM

SMILES: COc1cc(CNc2nn[nH]n2)ccc1OCc1cccc(Cl)c1
Activity [3]: inactive

SMILES: COc1cc(CNc2nn[nH]n2)ccc1OCc1ccc(Cl)cc1
Activity [3]: inactive

SMILES: COc1cc(CNc2nn[nH]n2)ccc1OCc1c(F)cccc1Cl
Activity [3]: inactive

SMILES: Cc1cc(OCn2ccc(C(=O)O)n2)ccc1Cl
Activity [3]: inactive

SMILES: CCn1nc(NC(=O)CCCC(=O)O)c2cc3cc(C)ccc3nc21
Activity [3]: inactive

SMILES: CC(C)[C@H](CO)n1cc(C(=O)O)c(=O)c2cc(Cc3cccc(Cl)c3F)ccc21
EC50 [4]: 7 nM

SMILES: COc1cc(C2NC(C(=O)O)CS2)ccc1OCc1c(Cl)cccc1Cl (stereo unspecified)
Activity [3]: inactive

SMILES: COc1cc(CNc2nn[nH]n2)ccc1OCc1c(Cl)cccc1Cl
Activity [3]: inactive

SMILES: COc1ccc(/C=C2\C(=O)N(c3nnn[nH]3)N=C2C)cc1OCc1ccccc1Cl
IC50 [1]: 14 µM
IC50 [2]: 5 µM

SMILES: O=C(O)CSc1nc(-c2cccs2)cc(C(F)(F)F)n1
IC50 [1]: > 100 µM
IC50 [2]: > 100 µM

SMILES: CC1=NN(c2nnn[nH]2)C(=O)/C1=C\c1cc(Cl)c(O)c(Cl)c1
IC50 [1]: 11 µM
IC50 [2]: 13 µM

SMILES: CCOc1cc(CNc2nn[nH]n2)ccc1OCc1ccc(C)cc1
Activity [3]: inactive

SMILES: COc1cc(CNc2nn[nH]n2)ccc1OCc1cccc(C)c1
Activity [3]: inactive

SMILES: COc1cc(CNc2nn[nH]n2)ccc1OCc1ccc(F)cc1
Activity [3]: inactive

SMILES: O=C(O)c1cn(CCO)c2ccc(Cc3cccc(Cl)c3F)cc2c1=O
EC50 [4]: 76 nM
